In ChEMBL document CHEMBL1649158, “Emergence of plasmid-mediated quinolone resistance among non-Typhi Salmonella enterica isolates from humans in the United States” (2009):
In brackets after ≈: the same amount, converted by molar mass.

What was measured:
[1] = Antimicrobial activity against multidrug-resistant Salmonella enterica serotype Montevideo isolate AM28704 expressing qnrA1 gene by broth microdilution method
[2] = Antimicrobial activity against multidrug-resistant Salmonella enterica serotype Corvallis isolate AM25736 expressing qnrS1 gene by broth microdilution method
Salmonella typhimurium [3] = assay: Antimicrobial activity against multidrug-resistant Salmonella enterica serotype Typhimurium isolate AM27549 expressing qnrS1 gene by broth microdilution method
Salmonella typhimurium [4] = assay: Antimicrobial activity against multidrug-resistant Salmonella enterica serotype Typhimurium var. O:5 isolate AM25008 expressing aac(6')-Ib-cr gene by broth microdilution method
[5] = Antimicrobial activity against multidrug-resistant Salmonella enterica serotype Corvallis isolate AM20376 expressing qnrS1 gene by broth microdilution method
[6] = Antimicrobial activity against Salmonella enterica serotype Corvallis isolate AM25927 expressing qnrS1 gene by broth microdilution method
Salmonella typhimurium [7] = assay: Antimicrobial activity against multidrug-resistant Salmonella enterica serotype Typhimurium isolate AM27125 expressing qnrB5 gene by broth microdilution method
[8] = Antimicrobial activity against tetracycline- and trimethoprim-sulfamethoxazole-resistant Salmonella enterica serotype Saintpaul isolate AM26790 expressing qnrS1 gene by broth microdilution method
Salmonella typhimurium [9] = assay: Antimicrobial activity against multidrug-resistant Salmonella enterica serotype Typhimurium isolate AM27315 expressing qnrS1 gene by broth microdilution method
Salmonella enteritidis = assay: Antimicrobial activity against ampicillin- and streptomycin-resistant Salmonella enterica serotype Enteritidis isolate AM25798 expressing qnrS1 gene by broth microdilution method
Salmonella enterica [10] = assay: Antimicrobial activity against Salmonella enterica serotype telelkebir isolate AM21420 expressing qnrB5 gene by broth microdilution method; format: functional
Method in brief: (§1)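 MICs for 14 to 17 antimicrobial agents were measured by commercial broth microdilution panels. Isolates were screened for aac(6′)-Ib by SYBR green real-time PCR: 0.4 μM each primer, 35 cycles (95°C 20 s, 55°C 30 s, 72°C 30 s), then a 70–90°C melt curve.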

[11] = Antimicrobial activity against trimethoprim-sulfamethoxazole-resistant Salmonella enterica serotype Montevideo isolate AM19383 expressing qnrS1 gene by broth microdilution method
Salmonella typhimurium [12] = assay: Antimicrobial activity against Salmonella enterica serotype Typhimurium isolate AM29869 expressing qnrS1 gene by broth microdilution method
Salmonella enterica [13] = assay: Antimicrobial activity against nalidixic acid-resistant Salmonella enterica serotype Kiambu isolate AM27031 expressing qnrB5 gene by broth microdilution method; format: functional; method in brief: as §1
Salmonella enterica [14] = assay: Antimicrobial activity against Salmonella enterica serotype Aqua isolate AM26209 expressing qnrB5 gene by broth microdilution method; format: functional
Method in brief: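 Broth microdilution panel of 14 to 17 antimicrobial agents against human clinical non-Typhi Salmonella isolates, read as MIC. The study enrolled isolates with decreased ciprofloxacin susceptibility (≥0.25 mg/liter). qnr genes were detected by previously described methods. 2006 data are preliminary.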

[15] = Antimicrobial activity against tetracycline-resistant Salmonella enterica serotype Saintpaul isolate AM30594 expressing qnrS1 gene by broth microdilution method
Salmonella enterica [16] = assay: Antimicrobial activity against multidrug-resistant Salmonella enterica serotype Cubana isolate AM28764 expressing qnrB2 gene by broth microdilution method; format: functional; method in brief: as §1
Salmonella typhimurium [17] = assay: Antimicrobial activity against Salmonella enterica serotype Typhimurium isolate AM29365 expressing qnrS1 gene by broth microdilution method

O=C(O)c1cn(C2CC2)c2cc(N3CCNCC3)c(F)cc2c1=O [CIPROFLOXACIN]
MIC [1]: 0.25 µg/mL (≈ 0.754 µM) | MIC [2]: 0.25 µg/mL (≈ 0.754 µM) | MIC (Salmonella typhimurium [3]): 0.5 µg/mL (≈ 1.51 µM) | MIC (Salmonella typhimurium [4]): 1 µg/mL (≈ 3.02 µM) | MIC [5]: 0.5 µg/mL (≈ 1.51 µM) | MIC [6]: 0.25 µg/mL (≈ 0.754 µM) | MIC (Salmonella typhimurium [7]): 0.5 µg/mL (≈ 1.51 µM) | MIC [8]: 0.5 µg/mL (≈ 1.51 µM) | MIC (Salmonella typhimurium [9]): 0.5 µg/mL (≈ 1.51 µM) | MIC (Salmonella enteritidis): 0.5 µg/mL (≈ 1.51 µM) | MIC (Salmonella enterica [10]): 0.5 µg/mL (≈ 1.51 µM) | MIC [11]: 0.5 µg/mL (≈ 1.51 µM) | MIC (Salmonella typhimurium [12]): 0.5 µg/mL (≈ 1.51 µM) | MIC (Salmonella enterica [13]): 0.5 µg/mL (≈ 1.51 µM) | MIC (Salmonella enterica [14]): 0.25 µg/mL (≈ 0.754 µM) | MIC [15]: 0.5 µg/mL (≈ 1.51 µM) | MIC (Salmonella enterica [16]): 0.5 µg/mL (≈ 1.51 µM) | MIC (Salmonella typhimurium [17]): 0.5 µg/mL (≈ 1.51 µM)
